Assay results as given in ChEMBL document CHEMBL4680084, “New β-Lactam Derivatives Modulate Cell Adhesion and Signaling Mediated by RGD-Binding and Leukocyte Integrins” (J Med Chem, 2016).
Activity calls are given as the source filed them. The calls are words filed in the database; no cut-off is given here.

Assays:
SK-MEL-24 = experiment: Toxicity in human SK-MEL-24 cells assessed as induction of cell necrosis and/or apoptosis incubated for 3 hrs by annexin V-PE and 7-AAD staining based by flow cytometry; details: sk-mel-24, 3 h
In short: (§1)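 After 3 h incubation, cells resuspended in complete medium and stained with annexin V-PE/7-AAD reagent for 20 min at room temperature in the dark. Flow cytometry sorted cells into viable, early apoptotic and late apoptotic/necrotic populations.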

[1] = biological target: T1, Integrin alpha-IIb/beta-3 (Homo sapiens, UniProt P05106+P08514); experiment: Agonist activity at alpha2bbeta3 in human HEL cells assessed as increase in cell adhesion to fibrinogen pre-incubated for 30 mins before fibrinogen and further incubated for 1 hr by nitrophenyl-N-acetyl-beta-D-glucosaminide substrate based chromogenic assay
In short: (§2)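 Compound or methanol vehicle pre-incubated with cells for 30 min at room temperature. Cells then plated on wells coated overnight at 4 °C with fibronectin 10 µg/mL (SK-MEL-24, K562, HT-29) or fibrinogen 10 µg/mL (MCF7, HEL). Seeding was 50,000 cells/well, or 100000 for HEL. Adhesion ran 1 h at room temperature. Wells washed with 1% BSA/PBS. Quadruplicate, at least three repeats.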

[2] = biological target: T2, Integrin alpha-L/beta-2 (LFA-1) (Homo sapiens, UniProt P05107+P20701); experiment: Agonist activity at alphaLbeta2 in human Jurkat E6.1 cells assessed as increase in cell adhesion to ICAM1 pre-incubated for 30 mins before ICAM1 and further incubated for 30 mins by […]; type: cell-based
In short: (§3)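 Jurkat E6.1 cells labelled with CellTracker green CMFDA (12.5 µM, 30 min, 37 °C), washed, then pre-incubated 30 min at 37 °C with compound or methanol. Plated at 500,000/well on VCAM-1 (α4β1) or ICAM-1 (αLβ2) coated wells (5 µg/mL) for 30 min at 37 °C. Cells lysed in 0.5% Triton X-100; fluorescence read Ex485/Em535. Quadruplicate, at least three repeats.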

Integrin alpha-V/beta-5 [3] = biological target: T3, Integrin alpha-V/beta-5 (Homo sapiens, UniProt P06756+P18084); experiment: Inhibition of fibrinogen binding to alphaVbeta5 isolated form human mCf7 cells incubated for 1 hr by […] competitive solid-phase binding assay
Integrin alpha-V/beta-5 [4] = biological target: T3, Integrin alpha-V/beta-5; experiment: Antagonist activity at alphaVbeta5 in human MCF7 cells assessed as reduction in cell adhesion to fibrinogen pre-incubated for 30 mins before fibrinogen and further incubated for 1 hr by nitrophenyl-N-acetyl-beta-D-glucosaminide substrate based chromogenic assay; in short: as §2
K562 = experiment: Toxicity in human K562 cells assessed as induction of cell necrosis and/or apoptosis incubated for 3 hrs by annexin V-PE and 7-AAD staining based by flow cytometry; details: k562, 3 h; in short: as §1
Integrin alpha-V/beta-6 [5] = biological target: T4, Integrin alpha-V/beta-6 (Homo sapiens, UniProt P06756+P18564); experiment: Inhibition of fibronectin binding to alphaVbeta6 isolated form human HT-29 cells incubated for 1 hr by […] competitive solid-phase binding assay; type: tissue-based
HT-29 = experiment: Toxicity in human HT-29 cells assessed as induction of cell necrosis and/or apoptosis incubated for 3 hrs by annexin V-PE and 7-AAD staining based by flow cytometry; details: ht-29, 3 h; in short: as §1
Integrin alpha-4/beta-1 [6] = biological target: T5, Integrin alpha-4/beta-1 (Homo sapiens, UniProt P05556+P13612); experiment: Inhibition of fibronectin binding to […] isolated from human Jurkat E6.1 cells incubated for 1 hr by scintillation-proximity assay based competitive solid-phase binding assay; type: tissue-based
Integrin alpha-5/beta-1 [7] = biological target: T6, Integrin alpha-5/beta-1 (Homo sapiens, UniProt P05556+P08648); experiment: Antagonist activity at alpha5beta1 in human K562 cells assessed as assessed as reduction in ERK1/2 phosphorylation at 1 to 100 nM by Western blot analysis; type: cell-based; details: filed as antagonist, dose 1-100 nM
Integrin alpha-4/beta-1 [8] = biological target: T5, Integrin alpha-4/beta-1; experiment: Antagonist activity at alpha4beta1 in human Jurkat E6.1 cells assessed as reduction in VCAM-1 induced ERK1/2 phosphorylation at 1 to 100 nM by Western blot analysis; type: cell-based; details: filed as antagonist, dose 1-100 nM
[9] = biological target: T1, Integrin alpha-IIb/beta-3; experiment: Antagonist activity at alpha2bbeta3 in human HEL cells assessed as reduction in cell adhesion to fibrinogen pre-incubated for 30 mins before fibrinogen and further incubated for 1 hr by nitrophenyl-N-acetyl-beta-D-glucosaminide substrate based chromogenic assay; in short: as §2
Integrin alpha-4/beta-1 [10] = biological target: T5, Integrin alpha-4/beta-1; experiment: Antagonist activity at alpha4beta1 in human Jurkat E6.1 cells assessed as reduction in cell adhesion to VCAM1 pre-incubated for 30 mins before VCAM1 and further incubated for 30 mins by […]; type: cell-based
Integrin alpha-5/beta-1 [11] = biological target: T6, Integrin alpha-5/beta-1; experiment: Inhibition of fibronectin binding to alpha5beta1 isolated from human K562 cells incubated for 1 hr by […] competitive solid-phase binding assay; type: tissue-based
In short: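 Plates coated overnight at 4 °C in carbonate buffer pH 9.6 with fibronectin 0.5 µg/mL (αvβ3, αvβ6, α5β1), fibrinogen 10 µg/mL (αIIbβ3, αvβ5) or ICAM-1 (αLβ2). Blocked 1 h in buffer containing Ca/Mg/Mn 1 mM each and 1% BSA. Purified integrin (3–10 µg/mL) incubated with compound (10⁻⁴–10⁻¹⁰ M) 1 h at room temperature. Bound integrin detected with primary antibody then AlexaFluor488 secondary, Ex485/Em535. Duplicate, at least three repeats.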

Integrin alpha-V/beta-3 [12] = biological target: T7, Integrin alpha-V/beta-3 (Homo sapiens, UniProt P05106+P06756); experiment: Inhibition of fibronectin binding to human recombinant alphaVbeta3 expressed in HEK293 cells incubated for 1 hr by […] competitive solid-phase binding assay; type: cell-based
HEL = experiment: Toxicity in human HEL cells assessed as induction of cell necrosis and/or apoptosis incubated for 3 hrs by annexin V-PE and 7-AAD staining based by flow cytometry; in short: as §1
Integrin alpha-4/beta-1 [13] = biological target: T5, Integrin alpha-4/beta-1; experiment: Antagonist activity at alpha4beta1 in human Jurkat E6.1 cells assessed as reduction in exposure of HUTS-21 epitope measured by mAb binding; type: cell-based; details: filed as antagonist
In short: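 Jurkat E6.1 cells at 10⁶/mL in 1% BSA/HBSS incubated 30 min at 37 °C with compound. PE-labelled HUTS-21 mAb then added for 45 min at room temperature. Cells washed, 10,000 analysed by flow cytometry. MFI corrected to isotype control set to 0. Four independent experiments in duplicate.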

Integrin alpha-V/beta-5 [14] = biological target: T3, Integrin alpha-V/beta-5; experiment: Agonist activity at alphaVbeta5 in human MCF7 cells assessed as increase in cell adhesion to fibrinogen pre-incubated for 30 mins before fibrinogen and further incubated for 1 hr by nitrophenyl-N-acetyl-beta-D-glucosaminide substrate based chromogenic assay
In short: as §2, with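 “BSA/PBS. Adherent cells read by hexosaminidase substrate, absorbance 405 nm.” for “BSA/PBS.”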

Integrin alpha-5/beta-1 [15] = biological target: T6, Integrin alpha-5/beta-1; experiment: Antagonist activity at alpha5beta1 in human K562 cells assessed as reduction in cell adhesion to fibronectin pre-incubated for 30 mins before fibronectin and further incubated for 1 hr by nitrophenyl-N-acetyl-beta-D-glucosaminide substrate based chromogenic assay
In short: as §2, with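 “BSA/PBS. Adherent cells read by hexosaminidase substrate, absorbance 405 nm.” for “BSA/PBS.”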

Integrin alpha-4/beta-1 [16] = biological target: T5, Integrin alpha-4/beta-1; experiment: Antagonist activity at alpha4beta1 in human Jurkat E6.1 cells assessed as reduction in VCAM-1 induced ERK1/2 phosphorylation at 1 to 100 pM by Western blot analysis; type: cell-based; details: filed as antagonist, dose 1-100 pM
Integrin alpha-V/beta-3 [17] = biological target: T7, Integrin alpha-V/beta-3; experiment: Antagonist activity at alphaVbeta3 in human SK-MEL-24 cells assessed as reduction in cell adhesion to fibronectin pre-incubated for 30 mins before fibronectin and further incubated for 1 hr by nitrophenyl-N-acetyl-beta-D-glucosaminide substrate based chromogenic assay; in short: as §2
Integrin alpha-V/beta-6 [18] = biological target: T4, Integrin alpha-V/beta-6; experiment: Agonist activity at alphaVbeta6 in human HT-29 cells assessed as increase in cell adhesion to fibronectin pre-incubated for 30 mins before fibronectin and further incubated for 1 hr by nitrophenyl-N-acetyl-beta-D-glucosaminide substrate based chromogenic assay
In short: as §2, with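 “BSA/PBS. Adherent cells read by hexosaminidase substrate, absorbance 405 nm.” for “BSA/PBS.”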

MCF7 = experiment: Toxicity in human MCF7 cells assessed as induction of cell necrosis and/or apoptosis incubated for 3 hrs by annexin V-PE and 7-AAD staining based by flow cytometry; details: mcf7, 3 h; in short: as §1
Integrin alpha-V/beta-6 [19] = biological target: T4, Integrin alpha-V/beta-6; experiment: Antagonist activity at alphaVbeta6 in human HT-29 cells assessed as reduction in cell adhesion to fibronectin pre-incubated for 30 mins before fibronectin and further incubated for 1 hr by nitrophenyl-N-acetyl-beta-D-glucosaminide substrate based chromogenic assay; in short: as §2
[20] = biological target: T2, Integrin alpha-L/beta-2 (LFA-1); experiment: Antagonist activity at alphaLbeta2 in human Jurkat E6.1 cells assessed as reduction in cell adhesion to ICAM1 pre-incubated for 30 mins before ICAM1 and further incubated for 30 mins by […]; type: cell-based; in short: as §3
Integrin alpha-V/beta-3 [21] = biological target: T7, Integrin alpha-V/beta-3; experiment: Agonist activity at alphaVbeta3 in human SK-MEL-24 cells assessed as increase in cell adhesion to fibronectin at 2 to 10 ug/ml pre-incubated for 30 mins and further incubated for 1 hr by nitrophenyl-N-acetyl-beta-D-glucosaminide substrate based chromogenic assay; details: filed as agonist, dose 2-10 µg/ml, time 90.0 min
Integrin alpha-V/beta-3 [22] = biological target: T7, Integrin alpha-V/beta-3; experiment: (§4) Agonist activity at alphaVbeta3 in human SK-MEL-24 cells assessed as increase in cell adhesion to fibronectin at 10 ug/ml pre-incubated for 30 mins and further incubated for 1 hr in presence of in presence of integrin antagonist c(-RGDfV) by nitrophenyl-N-acetyl-beta-D-glucosaminide substrate based chromogenic assay; details: dose 10.0 µg/ml, time 90.0 min
Integrin alpha-4/beta-1 [23] = biological target: T5, Integrin alpha-4/beta-1; experiment: Agonist activity at alpha4beta1 in human Jurkat E6.1 cells assessed as increase in cell adhesion to VCAM1 pre-incubated for 30 mins before VCAM1 and further incubated for 30 mins by […]; type: cell-based; in short: as §3
[24] = biological target: T1, Integrin alpha-IIb/beta-3; experiment: Inhibition of fibrinogen binding to alpha2bbeta3 isolated from human HEL cells incubated for 1 hr by […] competitive solid-phase binding assay
Integrin alpha-V/beta-3 [25] = biological target: T7, Integrin alpha-V/beta-3; experiment: as §4, with “of neutralizing antibody against the alphaV” for “of in presence of”, “integrin subunit” for “integrin antagonist c(-RGDfV)”; details: dose 10.0 µg/ml, time 90.0 min
Integrin alpha-V/beta-3 [26] = biological target: T7, Integrin alpha-V/beta-3; experiment: Agonist activity at human alphaVbeta3 expressed in HEK293 cells assessed as increase in ERK1/2 phosphorylation by Western blot analysis; type: cell-based; details: filed as agonist

| Structure (SMILES) | Activity (SK-MEL-24) | EC50 [1] [nM] | EC50 [2] [nM] | IC50 (Integrin alpha-V/beta-5 [3]) [nM] | Activity (K562) | IC50 (Integrin alpha-V/beta-6 [5]) [nM] | Activity (HT-29) | IC50 (Integrin alpha-4/beta-1 [6]) [nM] | IC50 [9] [nM] | IC50 (Integrin alpha-4/beta-1 [10]) [nM] | IC50 (Integrin alpha-5/beta-1 [11]) [nM] | IC50 (Integrin alpha-V/beta-3 [12]) [nM] | Activity (HEL) | EC50 (Integrin alpha-V/beta-5 [14]) [nM] | EC50 (Integrin alpha-V/beta-6 [18]) [nM] | Activity (MCF7) | IC50 (Integrin alpha-V/beta-6 [19]) [nM] | IC50 [20] [nM] | further results |
| --- | --- | --- | --- | --- | --- | --- | --- | --- | --- | --- | --- | --- | --- | --- | --- | --- | --- | --- | --- |
| Cc1ccccc1NC(=O)N1C(=O)C[C@H]1C(=O)O | Non-Toxic | > 5000 | > 5000 | > 1000 | Non-Toxic | > 1000 | Non-Toxic | 1.1 | > 5000 | 1.39 | 114 | 285 | Non-Toxic | > 5000 | > 5000 | Non-Toxic | > 5000 | > 5000 | IC50 (Integrin alpha-V/beta-5 [4]): > 5000 nM; Activity (Integrin alpha-5/beta-1 [7]): Dose-dependent effect; Activity (Integrin alpha-4/beta-1 [8]): Active; Activity (Integrin alpha-4/beta-1 [13]): Dose-dependent effect; IC50 (Integrin alpha-5/beta-1 [15]): 158 nM; Activity (Integrin alpha-4/beta-1 [16]): Dose-dependent effect; IC50 (Integrin alpha-V/beta-3 [17]): 352 nM |
| NCc1ccc(NC(=O)N2C(=O)CC2CC(=O)NCC(=O)O)cc1.O=C(O)C(F)(F)F (centres undefined) | Non-Toxic | > 5000 | > 5000 | 104 | Non-Toxic | > 1000 | Non-Toxic | > 1000 | > 5000 | > 5000 | > 1000 | 1.2 | Non-Toxic | 505 | > 5000 | Non-Toxic | > 5000 | > 5000 | Activity (Integrin alpha-V/beta-3 [21]): Dose-dependent effect; Activity (Integrin alpha-V/beta-3 [22]): inactive; EC50 (Integrin alpha-4/beta-1 [23]): > 5000 nM; IC50 [24]: > 1000 nM; Activity (Integrin alpha-V/beta-3 [25]): inactive; Activity (Integrin alpha-V/beta-3 [26]): Dose-dependent effect |
